Measured values taken from ChEMBL document CHEMBL1133755, “Synthesis of fluorosugar analogues of 2,5,6-trichloro-1-(beta-D-ribofuranosyl)benzimidazole as antivirals with potentially increased glycosidic bond stability” (J Med Chem, 2000).

Key:
HFF [1] = test: Compound was tested for antiviral activity against human cytomegalovirus (HCMV) by plaque reduction assay using HFF cells; type: functional, cell-based
Procedure, shortened: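 HCMV plaque reduction assay in HFF cells, run in duplicate. Value reported as IC50. Highest concentration tested 10 or 100.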

HFF [2] = test: Compound was tested for visual cytotoxicity on human foreskin fibroblasts (HFF) cells; type: functional, cell-based
Procedure, shortened: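 Cytotoxicity in HFF cells scored visually at the time HCMV plaques were counted. Results from duplicate experiments.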

Human alphaherpesvirus 1 = test: Compound was tested for antiviral activity against herpes simplex virus type 1 (HSV-1); type: functional, organism-based
Procedure, shortened: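 HSV-1 activity read by ELISA in quadruplicate wells, with the plaque assay used for the DHPG control. Value reported as IC50. Top concentration tested 10 or 100.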

[3] = Compound was tested for inhibition activity of human oral carcinoma cell line (KB ) cells in quadruplicate assay.; type: functional, cell-based
Procedure, shortened: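 KB cell growth inhibition was run in quadruplicate wells and reported as IC50, meaning the concentration that halves growth. Values marked > indicate that 50% inhibition was not reached at the highest concentration tested.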

HFF [4] = test: Compound was tested for antiviral activity against human cytomegalovirus (HCMV) by yield reduction assay using HFF cells; type: functional
Procedure, shortened: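 HCMV yield reduction assay in HFF cells, run in duplicate. Value reported as IC90. Highest concentration tested 10 or 100.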

Structure (SMILES)	IC50 (HFF [1]) [µM]	IC50 (HFF [2]) [µM]	IC50 (Human alphaherpesvirus 1) [µM]	IC50 [3] [µM]	IC90 (HFF [4]) [µM]
Clc1cc2nc(Cl)n([C@@H]3O[C@H](COC(c4ccccc4)(c4ccccc4)c4ccccc4)[C@@H](OC(c4ccccc4)(c4ccccc4)c4ccccc4)[C@@H]3OC(c3ccccc3)(c3ccccc3)c3ccccc3)c2cc1Cl	> 10	> 100	> 100	> 100	–
O=C(OC[C@H]1O[C@@H](n2c(Cl)nc3cc(Cl)c(Cl)cc32)[C@@H](F)[C@@H]1OC(=O)c1ccccc1)c1ccccc1	–	–	–	100	–
OC[C@H]1O[C@@H](n2c(Cl)nc3cc(Cl)c(Cl)cc32)[C@@H](F)[C@@H]1O	8	32	50	60	8
OC[C@H]1O[C@@H](n2c(Br)nc3cc(Cl)c(Cl)cc32)[C@H](F)[C@@H]1O	17	100	> 100	80	–
OC[C@H]1O[C@@H](n2c(Cl)nc3cc(Cl)c(Cl)cc32)C(O)[C@@H]1F (stereo not given in full)	9.4	40	> 100	> 100	13
CC(C)Nc1nc2cc(Cl)c(Cl)cc2n1[C@@H]1O[C@H](CO)[C@@H](O)[C@H]1F	> 100	> 100	> 100	> 100	–
Nc1nc2c(ncn2COC(CO)CO)c(=O)[nH]1 [GANCICLOVIR]	–	> 100	–	> 100	1.6
OC[C@H]1O[C@@H](n2c(Cl)nc3cc(Cl)c(Cl)cc32)[C@H](O)[C@@H]1O	–	–	–	210	1.4
OC[C@H]1O[C@@H](n2cnc3cc(Cl)c(Cl)cc32)[C@H](F)[C@@H]1O	> 100	> 100	> 100	> 100	–
O[C@H]1[C@H](OC(c2ccccc2)(c2ccccc2)c2ccccc2)[C@@H](COC(c2ccccc2)(c2ccccc2)c2ccccc2)O[C@H]1n1c(Cl)nc2cc(Cl)c(Cl)cc21	> 10	> 100	> 100	> 100	–
OC[C@H]1O[C@@H](n2c(Br)nc3cc(Cl)c(Cl)cc32)[C@H](O)[C@@H]1O	–	–	–	> 100	0.2
OC[C@H]1O[C@@H](n2cnc3cc(Cl)c(Cl)cc32)[C@H](O)[C@@H]1O [DICHLORORIBOBENZIMIDAZOLE]	–	–	–	36	19
